Measurements published in ChEMBL document CHEMBL1156144, “Biaryl ethers as novel non-nucleoside reverse transcriptase inhibitors with improved potency against key mutant viruses” (J Med Chem, 2009).

Legend:
Rattus norvegicus = assay: AUC in Sprague-Dawley rat at 2 mg/kg, iv; assay type: ADME, organism-based, Plasma; set-up: dose 2 mg/kg, route intravenous; conditions: in vivo
[1] = tested on: Human immunodeficiency virus; assay: Antiviral activity against HIV with reverse transcriptase K103N/Y181C double mutant infected in human MT2 cells assessed as inhibition of viral replication measuring p24 level after 3 days in presence of 10% fetal bovine serum; assay type: functional; conditions: Human immunodeficiency virus 1, MT2, Serum, 72 h; read-out: CIC95
In short: (§1)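 Multiple-cycle replication (Spread) assay in MT2 cells with H9IIIB-background mutant virus. Cells were infected overnight at moi ≈ 0.01 without compound, washed, then cultured 3 days across a range of compound concentrations in medium with 10% FBS. p24 was measured in supernatants. CIC95 is the lowest concentration inhibiting replication by ≥95%, reported as the geometric mean of ≥2 determinations.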

[2] = Half life in Sprague-Dawley rat at 2 mg/kg, iv; assay type: ADME, organism-based; set-up: dose 2 mg/kg, route intravenous; conditions: in vivo
[3] = tested on: Human immunodeficiency virus; assay: Antiviral activity against wild type HIV H9-3B infected in human MT2 cells assessed as inhibition of viral replication measuring p24 level after 3 days in presence of 50% normal human serum; assay type: functional; conditions: Human immunodeficiency virus 1, H9-3B, 72 h, read-out: CIC95
In short: (§2)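 Multiple-cycle spread assay in MT2 cells with wild-type H9IIIB virus. Cells were infected overnight at moi ≈ 0.01 without compound, washed, then cultured 3 days across varying compound concentrations in RPMI 1640 with 10% FBS or 50% NHS. p24 was measured in supernatants. CIC95 is the lowest concentration inhibiting replication ≥95%, as the geometric mean of ≥2 determinations.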

[4] = tested on: Human immunodeficiency virus; assay: Antiviral activity against wild type HIV H9-3B infected in human MT2 cells assessed as inhibition of viral replication measuring p24 level after 3 days in presence of 10% fetal bovine serum; assay type: functional; conditions: Human immunodeficiency virus 1, MT2, Serum; read-out: CIC95; in short: as §2
[5] = tested on: Human immunodeficiency virus; assay: Antiviral activity against HIV with reverse transcriptase Y181C mutant infected in human MT2 cells assessed as inhibition of viral replication measuring p24 level after 3 days in presence of 10% fetal bovine serum; assay type: functional; conditions: Human immunodeficiency virus 1, MT2, Serum, 72 h; read-out: CIC95; in short: as §1
[6] = Clearance in Sprague-Dawley rat at 2 mg/kg, iv; assay type: ADME, organism-based; set-up: dose 2 mg/kg, route intravenous; conditions: in vivo
[7] = tested on: Human immunodeficiency virus; assay: Antiviral activity against HIV with reverse transcriptase K103N mutant infected in human MT2 cells assessed as inhibition of viral replication measuring p24 level after 3 days in presence of 10% fetal bovine serum; assay type: functional; conditions: Human immunodeficiency virus 1, MT2, Serum, 72 h; read-out: CIC95; in short: as §1
[8] = target: Human immunodeficiency virus type 1 reverse transcriptase (Human immunodeficiency virus 1, UniProt Q72547, K103N); assay: Inhibition of RNA-dependent DNA polymerase activity of recombinant HIV reverse transcriptase K103N mutant assessed as BrdU incorporation by standard ECL assay
[9] = Volume of distribution in Sprague-Dawley rat at 2 mg/kg, iv; assay type: ADME, organism-based; set-up: dose 2 mg/kg, route intravenous; conditions: in vivo
[10] = Inhibition of RNA-dependent DNA polymerase activity of wild type HIV reverse transcriptase assessed as BrdU incorporation by standard ECL assay; set-up: species or system Human immunodeficiency virus
In short: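 Purified recombinant wild-type RT polymerase activity was measured using a 500-nt heteropolymeric RNA template and a biotinylated DNA primer. BrdU incorporation was detected with a ruthenylated anti-BrdU antibody by electrochemiluminescence. Ki is the geometric mean of at least two determinations, each within 25% of the mean.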

[11] = tested on: Human immunodeficiency virus; assay: Antiviral activity against HIV with reverse transcriptase K103N mutant assessed as inhibition of viral replication relative to wild type; assay type: functional
[12] = tested on: Human immunodeficiency virus; assay: Antiviral activity against HIV with reverse transcriptase V106A/G190A/F227L mutant assessed as inhibition of viral replication; assay type: functional, organism-based; conditions: Human immunodeficiency virus 1
[13] = tested on: Human immunodeficiency virus; assay: Antiviral activity against HIV with reverse transcriptase G190S mutant assessed as inhibition of viral replication; assay type: functional, organism-based; conditions: Human immunodeficiency virus 1
[14] = tested on: Human immunodeficiency virus; assay: Antiviral activity against HIV with reverse transcriptase CNDO mutant assessed as inhibition of viral replication relative to wild type; assay type: functional
[15] = tested on: Human immunodeficiency virus; assay: Antiviral activity against HIV with reverse transcriptase L100I/K103N double mutant assessed as inhibition of viral replication relative to wild type; assay type: functional
[16] = tested on: Human immunodeficiency virus; assay: Antiviral activity against HIV with reverse transcriptase Y181C/G190A double mutant assessed as inhibition of viral replication relative to wild type; assay type: functional
[17] = tested on: Human immunodeficiency virus; assay: Antiviral activity against HIV with reverse transcriptase G190A mutant assessed as inhibition of viral replication; assay type: functional, organism-based; conditions: Human immunodeficiency virus 1
[18] = tested on: Human immunodeficiency virus; assay: Antiviral activity against HIV with reverse transcriptase Y188L mutant assessed as inhibition of viral replication; assay type: functional, organism-based; conditions: Human immunodeficiency virus 1
[19] = tested on: Human immunodeficiency virus; assay: Antiviral activity against HIV with reverse transcriptase Y181C mutant assessed as inhibition of viral replication relative to wild type; assay type: functional
[20] = tested on: Human immunodeficiency virus; assay: Antiviral activity against HIV with reverse transcriptase MDRC4 mutant assessed as inhibition of viral replication; assay type: functional, organism-based; conditions: Human immunodeficiency virus 1
[21] = tested on: Human immunodeficiency virus; assay: Antiviral activity against HIV with reverse transcriptase K103N/P225H double mutant assessed as inhibition of viral replication relative to wild type; assay type: functional
[22] = tested on: Human immunodeficiency virus; assay: Antiviral activity against HIV with reverse transcriptase K101E/G190A double mutant assessed as inhibition of viral replication relative to wild type; assay type: functional
[23] = tested on: Human immunodeficiency virus; assay: Antiviral activity against HIV with reverse transcriptase MDRC4 mutant assessed as inhibition of viral replication relative to wild type; assay type: functional
[24] = tested on: Human immunodeficiency virus; assay: Antiviral activity against HIV with reverse transcriptase K103N/G190A double mutant assessed as inhibition of viral replication; assay type: functional, organism-based; conditions: Human immunodeficiency virus 1
[25] = tested on: Human immunodeficiency virus; assay: Antiviral activity against HIV with reverse transcriptase K103N/P225H double mutant assessed as inhibition of viral replication; assay type: functional, organism-based; conditions: Human immunodeficiency virus 1
[26] = tested on: Human immunodeficiency virus; assay: Antiviral activity against HIV with reverse transcriptase Y181C mutant assessed as inhibition of viral replication; assay type: functional, organism-based; conditions: Human immunodeficiency virus 1
[27] = tested on: Human immunodeficiency virus; assay: Antiviral activity against HIV with reverse transcriptase K101E/Y181C/G190A mutant assessed as inhibition of viral replication relative to wild type; assay type: functional
[28] = tested on: Human immunodeficiency virus; assay: Antiviral activity against HIV with reverse transcriptase L100I mutant assessed as inhibition of viral replication relative to wild type; assay type: functional
[29] = tested on: Human immunodeficiency virus; assay: Antiviral activity against HIV with reverse transcriptase K103N/G190A double mutant assessed as inhibition of viral replication relative to wild type; assay type: functional
[30] = tested on: Human immunodeficiency virus; assay: Antiviral activity against HIV with reverse transcriptase K103N/Y181C/G190A mutant assessed as inhibition of viral replication relative to wild type; assay type: functional
[31] = tested on: Human immunodeficiency virus; assay: Antiviral activity against HIV with reverse transcriptase Y188L mutant assessed as inhibition of viral replication relative to wild type; assay type: functional
[32] = tested on: Human immunodeficiency virus; assay: Antiviral activity against HIV with reverse transcriptase L100I/K103N double mutant assessed as inhibition of viral replication; assay type: functional, organism-based; conditions: Human immunodeficiency virus 1
[33] = tested on: Human immunodeficiency virus; assay: Antiviral activity against HIV with reverse transcriptase K101E/G190A double mutant assessed as inhibition of viral replication; assay type: functional, organism-based; conditions: Human immunodeficiency virus 1
[34] = tested on: Human immunodeficiency virus; assay: Antiviral activity against HIV with reverse transcriptase K101E/Y181C/G190A mutant assessed as inhibition of viral replication; assay type: functional, organism-based; conditions: Human immunodeficiency virus 1
[35] = tested on: Human immunodeficiency virus; assay: Antiviral activity against HIV with reverse transcriptase K103N mutant assessed as inhibition of viral replication; assay type: functional, organism-based; conditions: Human immunodeficiency virus 1
[36] = tested on: Human immunodeficiency virus; assay: Antiviral activity against HIV with reverse transcriptase G190S mutant assessed as inhibition of viral replication relative to wild type; assay type: functional
[37] = tested on: Human immunodeficiency virus; assay: Antiviral activity against HIV with reverse transcriptase Y181C/G190A double mutant assessed as inhibition of viral replication; assay type: functional, organism-based; conditions: Human immunodeficiency virus 1
[38] = tested on: Human immunodeficiency virus; assay: Antiviral activity against HIV with reverse transcriptase V106A/G190A/F227L mutant assessed as inhibition of viral replication relative to wild type; assay type: functional
[39] = tested on: Human immunodeficiency virus; assay: Antiviral activity against HIV with reverse transcriptase K103N/Y181C double mutant assessed as inhibition of viral replication; assay type: functional, organism-based; conditions: Human immunodeficiency virus 1
[40] = tested on: Human immunodeficiency virus; assay: Antiviral activity against HIV with reverse transcriptase L100I mutant assessed as inhibition of viral replication; assay type: functional, organism-based; conditions: Human immunodeficiency virus 1
[41] = tested on: Human immunodeficiency virus; assay: Antiviral activity against HIV with reverse transcriptase G190A mutant assessed as inhibition of viral replication relative to wild type; assay type: functional
[42] = tested on: Human immunodeficiency virus; assay: Antiviral activity against HIV with reverse transcriptase CNDO mutant assessed as inhibition of viral replication; assay type: functional, organism-based; conditions: Human immunodeficiency virus 1
[43] = tested on: Human immunodeficiency virus; assay: Antiviral activity against HIV with reverse transcriptase K103N/Y181C double mutant assessed as inhibition of viral replication relative to wild type; assay type: functional
[44] = tested on: Human immunodeficiency virus; assay: Antiviral activity against HIV with reverse transcriptase K103N/Y181C/G190A mutant assessed as inhibition of viral replication; assay type: functional, organism-based; conditions: Human immunodeficiency virus 1

Molecule `N#Cc1cc(Cl)cc(Oc2cc(OCc3noc4nc(N)ccc34)ccc2Cl)c1` has an AUC (Rattus norvegicus) of 0.8 µM, an IC95 [1] of 278 nM and a half-life [2] of 5.8 h. It also gave an IC95 [3] of 34 nM, an IC95 [4] of 11 nM and an IC95 [5] of 93 nM. The clearance [6] was 93.4 mL/min/kg, the IC95 [7] was 34 nM and the Ki [8] was 0.4 nM. The Vd [9] was 44.7 L/kg and the Ki [10] was 0.3 nM.
With `N#Cc1cc(Cl)cc(Oc2cc(OCc3noc4ncccc34)ccc2Cl)c1` the IC95 [1] was 278 nM, the IC95 [3] was 103 nM and the IC95 [4] was 19 nM. It also gave an IC95 [5] of 93 nM, an IC95 [7] of 103 nM and a Ki [8] of 2.1 nM. The Ki [10] was 1.6 nM.
For `N#Cc1cc(Cl)cc(Oc2cc(OCc3n[nH]c4ncccc34)cc(F)c2Cl)c1`, the IC95 [1] was 93 nM, the IC95 [3] was 59 nM and the IC95 [4] was 16 nM. The IC95 [5] was 31 nM, the IC95 [7] was 11 nM and the Ki [8] was 0.9 nM. The Ki [10] was 0.5 nM.
In the case of `N#Cc1cc(Cl)cc(Oc2ccc(Cl)c(OCc3n[nH]c4ncccc34)c2)c1`, the IC95 [3] is reported as > 8300 nM, the IC95 [4] is reported as > 8300 nM and the IC95 [7] is reported as > 8300 nM. It also gave a Ki [8] of 140 nM and a Ki [10] of 17 nM.
With `O=C1Nc2ccc(Cl)cc2[C@@](C#CC2CC2)(C(F)(F)F)O1` [EFAVIRENZ] the “fold change (FC)” value [11] was 33.6, the IC50 [12] was > 500 nM and the IC50 [13] was 114 nM. The “fold change (FC)” value [14] was 1, the “fold change (FC)” value [15] was >454 and the “fold change (FC)” value [16] was 15.4. The IC50 [17] was 3.6 nM, the IC50 [18] was 124 nM and the “fold change (FC)” value [19] was 2.2. The IC50 [20] was 8 nM, the “fold change (FC)” value [21] was 306.2 and the “fold change (FC)” value [22] was 34.8. For the same molecule, the “fold change (FC)” value [23] was 16, the IC50 [24] was 141 nM and the IC50 [25] was 153 nM. The IC50 [26] was 1.1 nM, the “fold change (FC)” value [27] was 213 and the “fold change (FC)” value [28] was 42. The “fold change (FC)” value [29] was 281.4, the “fold change (FC)” value [30] was >454 and the “fold change (FC)” value [31] was 248.6. The IC50 [32] was > 500 nM, the IC50 [33] was 17.4 nM and the IC50 [34] was 106 nM. For the same molecule, the IC50 [35] was 16.8 nM, the “fold change (FC)” value [36] was 229 and the IC50 [37] was 7.7 nM. For the same molecule, the “fold change (FC)” value [38] was >454, the IC50 [39] was 27.8 nM and the IC50 [40] was 21 nM. For the same molecule, the “fold change (FC)” value [41] was 7.2, the IC50 [42] was 0.5 nM and the “fold change (FC)” value [43] was 55.6. The IC50 [44] was > 500 nM.
